The source made the active and inactive calls. The calls are words filed in the database; no cut-off is given here.
Experiments:
[1] = tested on: Plasmodium falciparum; assay: Non-competitive inhibition of Plasmodium falciparum IspD at 19.5 to 625 uM in presence of CTP by lineweaver-burk plot analysis; details: dose 19.5-625 µM
Method in brief: (§1)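 LC-MS IspD assay without coupling enzymes: 0.1 μM PfIspD, 2.0 mM MgCl2 in 100 mM Tris-HCl pH 7.6, 1 mM DTT, preincubated with inhibitor 10 min at 37 °C. One substrate varied 0–500 μM with the other at 500 μM; 40 min at 37 °C, heat-stopped at 95 °C. CDP-ME product quantified by HILIC LC-MS/MS with internal standard; Lineweaver–Burk plots.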

[2] = tested on: Plasmodium falciparum; assay: Uncompetitive inhibition of Plasmodium falciparum IspD at 19.5 to 625 uM in presence of MEP by lineweaver-burk plot analysis; details: dose 19.5-625 µM; method in brief: as §1

inhibition [1]: Active | inhibition [2]: Active
Structure (SMILES): N#Cc1ccc(NC(=O)Nc2cccc(S(=O)(=O)N3CCCC3)c2)cc1

From ChEMBL document CHEMBL6120953, “Targeting Plasmodium falciparum IspD in the Methyl-d-erythritol Phosphate Pathway: Urea-Based Compounds with Nanomolar Potency on Target and Low-Micromolar Whole-Cell Activity” (J Med Chem, 2024)
